Compounds with a hit are over-represented: about 1.7% of the library has one in this group of screens.
PP1 inh – PP1-alpha (human) inhibition in PP5 counter-screen; P62136; inhibition, % at 6.7 µM; AID 2235; 0.9% of 320,000 active; purified PP1alpha, OMFP fluorescence;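 active = inhibition above the mean inhibition of all tested compounds plus 3 SD, computed separately for each screening campaign, cut at about 15% in these data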
T cell modulator – T cell immune modulation candidate | 2C CD8+ T cell-vesicle binding, flow cytometry; stronger effect = lower value | response (vesicle binding), % at 7 µM | 0.068% of 330,000 active;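 active = response, share of CD8 T cells binding vesicles, and their 90th percentile fluorescence all below set limits, cut at about 80% in these data, passing the limit was not always enough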;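 note: values below 100% mean blocked vesicle binding to the CD8+ T cells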
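Incubation: binding step 1.5 h, 37 °C, antibody labelling 20 min, ice; system: murine 2C transgenic CD8+ T lymphocytes; technique: cytometric PE anti-B7-1 and Alexa647 anti-CD8 signals after 1% paraformaldehyde fixation; also added: QL9-charged Drosophila Ld/ICAM-1/B7-1 vesicles; control set: naked versus QL9-loaded vesicles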
PP5 inh – PP5 (human) phosphatase inhibition. 0.18% of 320,000 active. inhibition, % at 6.7 µM. P53041. purified PP5c, OMFP substrate fluorescence;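 active = inhibition above the campaign's mean inhibition across all tested compounds plus 3 SD, cut at about 9.5% in these data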
GASC-1 inh – human JMJD2C demethylase inhibition; Q9H3R0; GST-JMJD2C(1-420) H3K9me3 demethylation, DELFIA europium; inhibition, % at 2.35 µM; 0.069% of 330,000 active;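 active = more than half of a compound's replicate wells show inhibition beyond 50%, single wells judged on their own value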;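 note: signal counts dimethyl H3K9 product captured on neutravidin plate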
HTR2A ag – mouse HTR2A agonism via beta-arrestin recruitment. P35363. activation, % at 7.6 µM. CHO-K1 mHTR2A beta-arrestin complementation, luminescence; percent of 30 µM serotonin response. 0.66% of 360,000 active. AID 624169;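 active = activation above a run cutoff, the mean activation of all tested compounds plus 3 SD, cut at about 14% in these data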
Target sequence (P35363 whole entry, looked up): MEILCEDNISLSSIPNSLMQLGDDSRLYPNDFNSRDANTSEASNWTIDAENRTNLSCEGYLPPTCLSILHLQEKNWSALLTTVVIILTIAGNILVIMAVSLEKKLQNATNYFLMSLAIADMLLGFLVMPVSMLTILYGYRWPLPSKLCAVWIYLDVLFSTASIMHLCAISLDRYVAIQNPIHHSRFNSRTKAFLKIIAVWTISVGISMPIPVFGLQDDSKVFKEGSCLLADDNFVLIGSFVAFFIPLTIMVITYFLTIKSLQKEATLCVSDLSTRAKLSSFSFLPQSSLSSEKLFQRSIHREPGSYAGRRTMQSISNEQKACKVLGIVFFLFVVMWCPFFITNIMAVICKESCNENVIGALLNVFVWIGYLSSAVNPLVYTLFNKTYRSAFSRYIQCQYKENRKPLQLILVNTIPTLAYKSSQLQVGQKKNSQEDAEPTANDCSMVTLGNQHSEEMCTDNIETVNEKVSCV
PP1 confirm – confirmation of human PP1 phosphatase inhibitors | shares compounds with PP1 inh | purified PP1alpha, OMFP substrate fluorescence | inhibition, % at 6.7 µM | 52% of 1,900 active;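 active = mean PP1 inhibition above a set limit taken from the earlier primary screen, cut at about 15% in these data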
PP5 counter – counter-screen for PP1 inhibitors: human PP5 phosphatase inhibition | shares compounds with PP1 inh | purified PP5c, OMFP fluorescence | inhibition, % at 6.7 µM | 4% of 1,900 active | AID 2360;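 active = mean PP5 inhibition over triplicate wells above about 9.5% taken from the earlier PP1 screen, limit read from the data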
Each line names hits and unclear results; the compound was inactive in the other large screens (follow-up assays come after a bar, where shown); ! = not confirmed by another sample.

Cc1ccc(C(C)C)c(OCc2nn(CC(=O)c3ccc(Cl)cc3)c3[n+]2CCCCC3)c1	PP1 inh 23 | PP1 confirm inactive | PP5 counter inactive
Cc1ccc(S(=O)(=O)CCC(=O)Nc2nc(-c3ccccn3)cs2)cc1	PP1 inh 27.2 | PP1 confirm 40.3 | PP5 counter inactive
COc1ccc(OC)c(C2NC(=O)NC(C)=C2C(=O)OC2CCCCC2)c1 (configuration not stated)	none
Cc1ccc(S(=O)(=O)N2CCN(c3nc(CN4CCCC4)nc4sc(C)c(C)c34)CC2)cc1	PP1 inh 18.9 | PP1 confirm inactive | PP5 counter inactive
COc1ccccc1CNC(=O)c1ccc2nc3[nH]c4ccccc4c3nc2c1	PP1 inh 21.2 | PP1 confirm 22.9 | PP5 counter inactive
O=C(CSc1nc2ccsc2c(=O)n1CC1CCC(C(=O)O)CC1)c1ccc(Cl)cc1 (configuration not stated)	PP1 inh 20 | PP1 confirm inactive | PP5 counter inactive
COCc1nnc(NC(=O)c2ccc(S(=O)(=O)N(C)C3CCCCC3)cc2)o1	PP1 inh 17.8 | PP1 confirm inactive | PP5 counter inactive
Cc1cccc2c1N(CCOc1ccccc1Cl)C(=O)C2=O	PP1 inh 18.1 | PP1 confirm inactive | PP5 counter inactive
Cc1cccc(Oc2nc(-c3ccccn3)nc3ccccc23)c1	none
c1ccc(Oc2ccc(-c3ccn[nH]3)cc2)cc1	none
O=C(c1ccc(Cl)c(Cl)c1)N1CCC(=O)N(C(COCc2cccc(Cl)c2)Cc2ccccc2)CC1 (configuration not stated)	PP1 inh 19.9 (no result: T cell modulator) | PP1 confirm inactive | PP5 counter inactive
Cc1ccc2c(c1)cc(C(=O)NCc1ccccc1)n2C	none
O=C(Nc1ccc(S(=O)(=O)Nc2ncccn2)cc1)c1cccc(S(=O)(=O)N2CCOCC2)c1	none
Cc1cccc(N2CCN(S(=O)(=O)c3ccc4c(c3)CC(=O)N4C)CC2)c1C	PP1 inh 18 | PP1 confirm inactive | PP5 counter inactive
COc1cnc(-c2ccccn2)nc1Oc1cccc(C(F)(F)F)c1	PP1 inh 46 | PP1 confirm 46 | PP5 counter inactive
COc1ccc2[nH]cc(/C=C/c3cc[n+](C)cc3)c2c1	none
Cc1onc(-c2ccccc2)c1C(=O)NC(=S)NNC(=O)c1cc(-c2ccc(F)cc2)n[nH]1	PP1 inh 29 | PP1 confirm 22 | PP5 counter inactive
CCCn1c(SCC(=O)NNC(=O)c2ccccc2)nnc1-c1cccnc1	none
Cc1ccc(C2(C)NC(=O)N(CC(=O)Nc3nc(-c4ccccn4)cs3)C2=O)cc1 (configuration not stated)	PP1 inh 25.6, GASC-1 inh inconclusive | PP1 confirm 42.9 | PP5 counter inactive
C=C(C)C1CC=C(C)/C(=N/NC(=O)CNc2ccc(C)cc2C)C1 (configuration not stated)	none
O=C(O)c1ccc(NC(=O)C2C3CCC(O3)C2C(=O)O)cc1 (configuration not stated)	PP1 inh 75, PP5 inh 79 | PP1 confirm 31 | PP5 counter 37
CC(C(=O)NCc1cccs1)N1CCN(S(=O)(=O)c2ccc3c(c2)OCCCO3)CC1 (configuration not stated)	none (no result: PP1 inh, T cell modulator, PP5 inh, GASC-1 inh)
COc1ccccc1C(=O)Nc1nc2cc3c(cc2s1)OCO3	none
Cc1cccc(-c2cc3nc(-c4ccccc4)cc(=O)n3[nH]2)c1	PP1 inh 23 | PP1 confirm 21 | PP5 counter inactive
Nc1ccc(S(=O)(=O)Nc2nccc(/C=C/c3ccc(Cl)cc3)n2)cc1	none
CCN(CC)CCOC(=O)c1ccc(N/C=C(/C#N)c2nc(-c3ccc(OC)c(OC)c3)cs2)cc1	PP1 inh 66.3 | PP1 confirm 35.1 | PP5 counter inactive
O=C(O)C1C2CCC(O2)C1C(=O)Nc1ccc(F)cc1 (configuration not stated)	PP1 inh 31, PP5 inh 44 | PP1 confirm inactive | PP5 counter inactive
O=C(/C=C/c1cccs1)NC(=S)NNC(=O)Cc1cccs1	PP1 inh 25 | PP1 confirm 24 | PP5 counter inactive
CC1CCCN(S(=O)(=O)c2ccc(NC(=O)Cn3nnc(-c4ccccc4F)n3)cc2)C1 (configuration not stated)	none
N#Cc1c(SCC(=O)Nc2nccs2)sc2c(O)cc(=O)[nH]c12	PP1 inh 26 | PP1 confirm inactive | PP5 counter inactive
CC1CCC(=NO)C(=NO)C1 (configuration not stated)	none (no result: PP1 inh, T cell modulator, PP5 inh, GASC-1 inh)
CCCc1cc(=O)oc2cc(C)cc(OCC(=O)Nc3ccc(CN4CCOCC4)cc3)c12	none
Cc1ccc(CN2C(=O)C3CCCN3c3ccc(C#N)cc32)cc1 (configuration not stated)	PP1 inh 18 (no result: HTR2A ag) | PP1 confirm inactive | PP5 counter inactive
Cc1ccc(NC(=O)C(c2ccccc2)N2CCN(CC(=O)NC3CC3)CC2)cc1 (configuration not stated)	none
O=C(c1ccccc1)c1cc2c(cc1[N+](=O)[O-])OCCO2	none
N#Cc1c(SCC(=O)Nc2nc3ccccc3s2)sc2c(O)cc(=O)[nH]c12	PP1 inh 19 | PP1 confirm inactive | PP5 counter inactive
COc1ccc(CNC(=O)CC(C)S(=O)(=O)c2ccc3c(c2)NC(=O)CO3)cc1 (configuration not stated)	none
O=C(NC(NC(=S)Nc1ccccc1C(=O)O)C(Cl)(Cl)Cl)c1cccc([N+](=O)[O-])c1 (configuration not stated)	none
CC(=O)NC1C(=O)N(CCN2CCOCC2)c2ccc(Cl)cc21 (configuration not stated)	none (no result: PP1 inh, PP5 inh)
Cc1ccc(C)c(S(=O)(=O)N2CCN(c3nc(-c4cccnc4)nc4ccccc34)CC2)c1	PP1 inh 19 | PP1 confirm 18 | PP5 counter inactive
Oc1c(I)cc(Cl)c2cccnc12	PP1 inh 19 | PP1 confirm inactive | PP5 counter inactive
O=C(O)C1Nc2ccc(Br)cc2C2C=CCC12 (configuration not stated)	PP1 inh 38 | PP1 confirm inactive | PP5 counter inactive
Cc1cc(NC(=O)COC(=O)COc2ccc(C(=O)c3ccccc3)cc2)no1	none
O=C(/C=C/c1ccc(Br)cc1)c1ccc(NC(=O)c2ccco2)cc1	PP1 inh 22 | PP1 confirm 22 | PP5 counter inactive
